Source: PubChem
Insulin prom act: activators of insulin promoter-driven GFP, primary screen, imaging, TRM-6 cells, eGFP reporter, cell count; 130,000 compounds, 0.81% hits; activation, % at 2 µM; plate-scaled: unstimulated 0, stimulated control 100; AID 1296, 2008;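 active = activation at 2 µM above a set limit, confirmed on inspection of the cell images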;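 also: share of cells whose green reporter signal exceeds an intensity cutoff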
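System – human fetal islet-derived TRM-6 cells with tamoxifen-inducible insulin promoter–eGFP reporter · Amount – 1,000 cells per well · Schedule – overnight tamoxifen, then two-day compound incubation at 37 °C · Detection – high-content imaging of fixed cells with Hoechst nuclear stain · Read-out – percent cells above green-intensity threshold, converted to percent activation versus plate controls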
An asterisk follows results filed as active; [ ] = another dose, or the depositor's remark. Many of the other results were omitted from the sample, so hits are more common in it than they were.

SMILES	Insulin prom act
Cc1ccccc1CSCCNC(=O)CCSc1ccccc1	3
CCOC(=O)/C=c1\s/c(=C\c2ccc3cc(OC)ccc3c2)c(=O)n1CC(=O)NCc1ccc2c(c1)OCO2	335*
O=C(/C=C/c1ccc(S(=O)(=O)N2CCOCC2)cc1)NCc1ccc(Cl)cc1	4
Cc1cc(NS(=O)(=O)c2ccc(NC(=O)CCCOc3ccc(Cl)cc3)cc2)no1	127*
O=C(CN1C(=O)c2ccccc2S1(=O)=O)NCCC1=CCCCC1	9
O=C(Nc1ccc2c(c1)CCC2)C1CCN(c2ncccn2)CC1	-9
CN1CCN(S(=O)(=O)c2ccc(N(C)CC(=O)Nc3ccc(F)cc3)nc2)CC1	-20
Cc1ccc(/C=C/C(=O)c2ccc(C)cc2)cc1	367
O=S(=O)(Nc1ccc(O)c(Sc2nc3ccccc3s2)c1)c1ccc(Cl)cc1	-7
COc1ccc(/C=C/C(=O)NCCOc2ccc(C)cc2)cc1	-7
CCc1c(C)sc(NC(=O)C2CCCO2)c1C#N (stereo not drawn)	43
Cc1ccc(S(=O)(=O)N(CCO)c2cc3c(s2)CCCC3)cc1	9
Cc1ccc(C(=O)N/C(=C\c2cccs2)C(=O)NC2CCCCC2)cc1	400*
COc1ccc(C(=O)Nn2c(SCC(=O)c3ccc(Cl)cc3)nc3ccccc3c2=O)cc1	-83
COc1ccc(CCn2nnnc2C(CC(C)C)N2CCN(c3ncccn3)CC2)cc1OC (stereo not drawn)	-7
CN(C)CCN(C(=O)c1cccc(Cl)c1)c1nc2c(Cl)cccc2s1	-10
Cc1ccc2c(c1)C(=O)C(=O)N2CC(=O)Nc1ccc(N2CCOCC2)cc1	0
Cc1cc(C)c(S(=O)(=O)NCC(CCC(=O)O)C(F)(F)F)c(C)c1 (stereo not drawn)	0
Cc1c(NS(=O)(=O)N2CCCCC2)c(=O)n(-c2ccccc2)n1C	7
CCCc1nc2sc3c(SCC(=O)NCc4ccco4)ncnc3c2c2c1CCC2	4
O=C(C1CCCO1)N1CCN(S(=O)(=O)c2cccc3nsnc23)CC1 (stereo not drawn)	-4
COC(=O)C(C(=O)NCC1CCCO1)C1CCCCCC1 (stereo not drawn)	-8
CSc1nsc(SC)c1C(=O)N1CCN(S(=O)(=O)c2ccc(C)cc2)C1C (stereo not drawn)	125*
COc1cc(C2CC(=O)Nc3c2c(=O)nc2c(C)cccn32)cc(OC)c1OC (stereo not drawn)	0
O=C1NCC(COc2ccc(Cl)cc2)O1 (stereo not drawn)	0
SMILES	Insulin prom act
CCC1(C)CC(C(CC(=O)O)c2ccc(C)cc2)CCO1 (stereo not drawn)	3
N#C/C(C(=O)NCc1ccco1)=C1/SC(Cc2ccc(F)cc2)C(=O)N1c1ccccc1 (stereo not drawn)	-4
Cc1cccc(NC(=S)N2CCN(c3ccccc3)CC2)c1	7
N#CCCn1cc(C(=O)Nc2ccc([N+](=O)[O-])cc2)c(-c2cc3ccccc3o2)n1	6
COc1ccc(N2CCN(S(=O)(=O)c3ccc4c(c3)CCCC4)CC2)c([N+](=O)[O-])c1	0
Cc1cccc(NC(=O)C(=O)NCCCN2CCOCC2)c1	3
O=C(CSc1ccc(-c2ccncc2)nn1)N1CCCC1	-7
Cc1onc(-c2c(F)cccc2Cl)c1C(=O)Nc1ccc(S(=O)(=O)Nc2ncccn2)cc1	0
Cc1cc(NC(=O)/C=C/c2cccc(Cl)c2)n(-c2nc3ccccc3[nH]2)n1	300*
O=C1C(=O)c2ccc(-c3ccccc3)cc2-c2ccccc21	-27
COc1cc(C(C(=O)NCc2ccccc2)N(Cc2ccco2)C(=O)c2cnccn2)cc(OC)c1OC (stereo not drawn)	-4
Cc1nc([N+](=O)[O-])c(Sc2nc3ccc([N+](=O)[O-])cc3[nH]2)n1Cc1ccccc1	4
Cc1nc2nc[nH]n2c(=O)c1NC(=O)c1c(-c2ccccc2Cl)noc1C	3
COC(=O)CN1C(=O)S/C(=C/c2ccc(N3CCCCC3)o2)C1=O	184*
O=C(c1ccc(COc2ccccc2Br)o1)N1CCN(c2ccccn2)CC1	3
O=C1/C(=C/c2ccc(N3CCCC3)cc2)NC(=S)N1C1CC1	186*
Cc1ccc(-c2nnc(SCc3ccc(C#N)cc3)n2Cc2ccco2)cc1	3
O=C(CN1N=C(c2ccccc2)CCC1=O)NCCCN1CCc2ccccc2C1	3
CN(C)C(=O)N1CCCC(C(=O)NCc2ccccc2Cl)C1 (stereo not drawn)	-8
O=C(Nc1ccccc1C(=O)NCc1ccco1)NC1CCCCC1	-10
CCOC(=O)C1=C(N)Oc2ccc3ccccc3c2C1c1cccnc1 (stereo not drawn)	564*
CCN1C(=O)/C(=C\N2CCN(C)CC2)SC1=S	9
COc1ccc(CCNC(=O)CN2CCN(c3cccc(C(F)(F)F)c3)CC2)cc1	-1
O=c1oc2cc(Oc3ccc(C(F)(F)F)cc3[N+](=O)[O-])ccc2c2c1CCCC2	-10
CCOC(=O)C1=C(O)/C(=C/c2ccccn2)SC1=Nc1ccc(Cl)cc1	-7
SMILES	Insulin prom act
CCN(CC)c1ccc(NC(=O)c2cccc(F)c2)c(C)c1	0
COC(=O)CCN(C(=O)c1cc([N+](=O)[O-])cc([N+](=O)[O-])c1)c1ccccn1	0
O=C(CSc1n[nH]c(-c2ccccc2)n1)Nc1ncc(Br)cc1Br	0
C=CCn1c(CNC(=O)c2cccs2)nnc1SCC(=O)c1ccc(Br)cc1	92*
O=C(c1ccccc1C(=O)N1CCN(c2ccccc2F)CC1)N1CCN(c2ccccc2F)CC1	0
COc1ccc(-n2c(CNC(=O)c3cc(OC)c(OC)c(OC)c3)n[nH]c2=S)cc1	0
CC1CCN(C(=O)COc2cccc3c2CCN(C)C3=O)CC1	127
CCc1ccc(S(=O)(=O)/N=C2\C=CC(=O)c3ccccc32)cc1	327*
CC(C)(C)NC(=O)c1ccc(NC(=O)C2COc3ccccc3O2)cc1 (stereo not drawn)	9
COC(=O)c1sccc1-c1ccc(C(=O)Nc2cccc(Cl)c2)o1	80*
Cc1ccc(C(=O)c2cn[nH]c2-c2ccccc2O)cc1	0
COc1ccc(NC(=O)c2ccc(Cl)c(S(=O)(=O)N3CCc4ccccc4C3)c2)cn1	0
O=C1S/C(=C\c2ccc(N3CCOCC3)o2)C(=O)N1Cc1c(F)cccc1Cl	0
CCn1ncc(CN2CCCC(CNC(=O)c3ccc(F)cc3)C2)c1C (stereo not drawn)	4
FC(F)(F)c1cccc(NC(=S)NCC2COc3ccccc3O2)c1 (stereo not drawn)	3
COc1ccc(Nc2nc(-c3cccs3)cs2)c(OC)c1	592*
CCC(=O)N(c1ccc(F)cc1)C1C=CS(=O)(=O)C1 (stereo not drawn)	0
O=C(c1c(F)c(F)c(F)c(F)c1F)N1CCN(c2cccc(C(F)(F)F)c2)CC1	0
C=CCn1c(SCC(=O)N2CCc3ccccc3C2)nc2sc(C)c(C)c2c1=O	-3
CCCCCCCCOC(=O)CCn1[nH]c(=O)c2ccccc2c1=O	0
CC(c1ccco1)N(C(=O)c1ccc(C#N)cc1)c1ccccn1 (stereo not drawn)	-7
CC(=O)Oc1cccc(N2C(=O)c3ccc(C(=O)Nc4c[nH]c(=O)[nH]c4=O)cc3C2=O)c1	214*
CC(C)CC1NC(=O)N(CC(=O)Nc2ccccc2-c2ccccc2)C1=O (stereo not drawn)	156
O=C(Cc1ccc(-c2ccccc2)cc1)NNC(=S)NCc1ccco1	0
CCn1c(=O)n(CC(=O)Nc2cc(OC)ccc2OC)c(=O)c2ccccc21	600*
O=C(NCc1cccnc1)c1cc(-c2ccccc2)on1	32
O=C(Nc1ccc(Br)c(Cl)c1)C1CC1	-75
COc1ccc(Cn2nnnc2CN2CCC(O)(c3ccc(F)cc3)CC2)cc1	7
O=C(CN1C(=O)C2CC=CCC2C1=O)NC1CCCc2ccccc21 (stereo not drawn)	83*
